Assay results as given in article PMC6863055 (Dalton transactions (Cambridge, England : 2003), 2019).
Like-named read-outs stand apart in the source and are kept apart here. Marks after values point to notes of the source that are not given here.

Columns and labels:
[1] = ref [51], [52]; cited from earlier work
[2] = Formation constants with Mg2+; type: binding; details: Mg^2+; I=0.15 M NaCl, T=298 K
Method in brief: (§1)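 Complexes were studied by direct pH-potentiometric titration at 1:1 and 2:1 metal-to-ligand ratios, with 150–200 data pairs and 1 min equilibration per point. With metal in excess, titration continued until precipitate appeared (pH 7–9). Samples were at 25 °C, 0.15 M NaCl, under N2, with a calibrated electrode and [H+] corrected by the Irving method.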

[3] = Protonation constants by pH-potentiometric titration; type: physicochemical
Method in brief: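 Test compound (2.28 mM) titrated directly with standardized NaOH over pH 1.80–12.00. Samples were 6.00 mL, thermostatted at 25 °C, held at 0.15 M NaCl, stirred under N2. The electrode was calibrated with KH-phthalate (pH 4.005) and borax (pH 9.177) buffers. [H+] was obtained by the Irving method (pKw 13.820). Protonation constants come from fitting the pH-potentiometric data.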

[4] = Cu^2+, cited from earlier work; for log β [ML]/[M][L]: I=0.5 M, NaNO3, ref [57]
[5] = Zn^2+, cited from earlier work
[6] = Formation constants with Zn2+; type: binding; details: Zn^2+; I=0.15 M NaCl, T=298 K
Method in brief: as §1

[7] = Metabolic stability in mouse hepatocytes; type: in vitro ADME
Method in brief: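 Murine hepatocytes (1×10^6/mL) incubated with test compound (2 µM final, DMSO stock) for 0–240 min at 37 °C, 5% CO2. Reactions were quenched with two volumes of acetonitrile containing 0.15% formic acid and tolbutamide internal standard, then analysed by LC-MS/MS. % remaining is relative to T0. Half-life = 0.693/slope of ln % remaining versus time; CLint was taken from the slope of ln peak-area ratio versus time.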

[8] = Metabolic stability in mouse liver microsomes; type: in vitro ADME; details: murine liver microsomes
Method in brief: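 Male ICR/CD-1 mouse liver microsomes (0.25 mg) in 50 mM Tris pH 7.5 with test compound at 2 µM final (DMSO stock). Incubated at 37 °C with shaking and an NADPH-regenerating system (NADP, glucose-6-phosphate, G6P dehydrogenase). Time points were quenched with acetonitrile, 0.2% formic acid and tolbutamide internal standard; the T0 sample was quenched before compound or cofactors were added. Parent was measured by LC-MS/MS (223.1→180.1). Half-life = 0.693/slope of ln % remaining versus time.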

[9] = Formation constants with Ca2+; type: binding; details: Ca^2+; I=0.15 M NaCl, T=298 K
Method in brief: as §1

FRDA cells = details: at 125 nM; toxicity induced by BSO in FRDA cells; ref [5]; cited from earlier work
[10] = Formation constants with Cu2+; type: binding; details: Cu^2+, I=0.15 M NaCl, T=298 K
[11] = I=0.15 M, NaClO4; ref [45]; cited from earlier work
[12] = Ca^2+, I=0.1 M, NaNO3, ref [54], cited from earlier work
[13] = Mg^2+; I=0.5 M, KNO3; ref [53]; cited from earlier work

SMILES: Oc1cccnc1 [3-pyridol]
- acidity constant of aromatic -OH functionality [1]: 8.72

SMILES: Oc1ccncc1 [4-pyridol]
- acidity constant of aromatic -OH functionality [1]: 11.09

SMILES: c1cc2nc(c1)CNCCNCCNC2 [L1, 3,6,9,15-tetraazabicyclo[9.3.1]penta-deca-1(15),11,13-triene]
- log β [ML]/[M][L] [2]: 4.04(2)
- log K1^H (protonation constant) ([3]; I=0.15 M NaCl, T=298 K): 11.37 (1)
- log K2^H (protonation constant) ([3]; I=0.15 M NaCl, T=298 K): 8.22(5)
- ∑ log KN-donors ([3]; I=0.15 M NaCl, T=298 K): 21.20
- log K3^H (protonation constant) ([3]; I=0.15 M NaCl, T=298 K, for L2 and L3 the pyridol -OH): 1.61(5)
- log β [ML]/[M][L][OH^−] ([4]; previously described by others, ref [47], [57], [58], [62]): 7.48^c
- log β [ML]/[M][L] ([5]; I=0.5 M, KNO3, ref [47]): 14.40^f
- log β [ML]/[M][L][OH^−] ([5]; I=0.5 M, KNO3, ref [47]): 8.50^f

SMILES: Oc1cc2nc(c1)CNCCNCCNC2 [L2, 3,6,9,15-tetraazabicyclo[9.3.1]penta-deca-1(15),11,13-trien-13-ol]
- log β [MHL]/[M][L][H^+] [2]: 13.53(2)
- log β [ML]/[M][L] [2]: 4.96(1)
- log β [MH2L]/[M][L][H^+]^2 [6]: 25.72(7)
- log β [MHL]/[M][L][H^+] [6]: 23.02(3)
- log β [ML]/[M][L] [6]: 17.18(7)
- log β [ML]/[M][L][OH^−] [6]: 8.92(9)
- isoelectric point (pI) [3]: 10.31
- log K1^H (protonation constant) ([3]; I=0.15 M NaCl, T=298 K): 11.56(3)
- log K2^H (protonation constant) ([3]; I=0.15 M NaCl, T=298 K): 9.05(5)
- log K4^H (protonation constant) ([3]; I=0.15 M NaCl, T=298 K): 1.68(5)
- ∑ log KN-donors ([3]; I=0.15 M NaCl, T=298 K): 22.29
- fraction of [H2(L2)]^+ species in solution ([3]; at biological pH): 97%
- calculated Clint ([7]; murine hepatocytes): < 0.02 µL/min/million cells
- clearance classification ([7]; murine hepatocytes): low clearance
- half-life ([7]; murine hepatocytes 1×10^6/mL, 2 µM, 0–240 min): greater than 240 min
- % depleted over the time course of the experiment ([7]; murine hepatocytes, 0–240 min): 2–9%
- % of molecule retained at termination of the experiment ([8]; NADPH regenerating system, 2 µM): 65%
- in vitro half-life ([8]; NADPH regenerating system, 2 µM, substrate depletion): greater than 120 min
- clearance classification ([8]; Phase I): low-moderate clearance
- log β [MHL]/[M][L][H^+] [9]: 13.66(5)
- quenching of radical based toxicity (FRDA cells): 100%
- log β [MHL]/[M][L][H^+] [10]: 25.79(3)
- log β [ML]/[M][L] [10]: 19.16(11)
- log β [ML]/[M][L][OH^−] [10]: 8.55(13)
- log β [MH2L]/[M][L][H^+]^2 ([10]; determined by direct UV-vis titration): 28.38(5)^a

SMILES: C1CNCCNCCNCCN1 [cyclen]
- log K1^H (protonation constant) [11]: 10.66
- log K2^H (protonation constant) [11]: 9.69
- log K3^H (protonation constant) [11]: 1.41
- ∑ log KN-donors [11]: 21.76
- log β [ML]/[M][L] [4]: 23.3
- log β [ML]/[M][L] ([4]; listed as Cyclen): 23.3^d
- log β [ML]/[M][L] [12]: 3.12
- log β [ML]/[M][L] ([12]; listed as Cyclen): 3.12^b
- log β [ML]/[M][L] ([5]; ref [58]): 16.2^e
- log β [ML]/[M][L] [13]: 2.25^a
